Consider 34 compounds from ChEMBL document CHEMBL4480371, “Benzoflavone derivatives as potent antihyperuricemic agents” (Medchemcomm, 2019).

Activity calls are given as the source filed them. No cut-off for these calls is given here.

Usually IC50 stands for the concentration needed to halve the response being measured.

T1 sequence (P80457 whole entry): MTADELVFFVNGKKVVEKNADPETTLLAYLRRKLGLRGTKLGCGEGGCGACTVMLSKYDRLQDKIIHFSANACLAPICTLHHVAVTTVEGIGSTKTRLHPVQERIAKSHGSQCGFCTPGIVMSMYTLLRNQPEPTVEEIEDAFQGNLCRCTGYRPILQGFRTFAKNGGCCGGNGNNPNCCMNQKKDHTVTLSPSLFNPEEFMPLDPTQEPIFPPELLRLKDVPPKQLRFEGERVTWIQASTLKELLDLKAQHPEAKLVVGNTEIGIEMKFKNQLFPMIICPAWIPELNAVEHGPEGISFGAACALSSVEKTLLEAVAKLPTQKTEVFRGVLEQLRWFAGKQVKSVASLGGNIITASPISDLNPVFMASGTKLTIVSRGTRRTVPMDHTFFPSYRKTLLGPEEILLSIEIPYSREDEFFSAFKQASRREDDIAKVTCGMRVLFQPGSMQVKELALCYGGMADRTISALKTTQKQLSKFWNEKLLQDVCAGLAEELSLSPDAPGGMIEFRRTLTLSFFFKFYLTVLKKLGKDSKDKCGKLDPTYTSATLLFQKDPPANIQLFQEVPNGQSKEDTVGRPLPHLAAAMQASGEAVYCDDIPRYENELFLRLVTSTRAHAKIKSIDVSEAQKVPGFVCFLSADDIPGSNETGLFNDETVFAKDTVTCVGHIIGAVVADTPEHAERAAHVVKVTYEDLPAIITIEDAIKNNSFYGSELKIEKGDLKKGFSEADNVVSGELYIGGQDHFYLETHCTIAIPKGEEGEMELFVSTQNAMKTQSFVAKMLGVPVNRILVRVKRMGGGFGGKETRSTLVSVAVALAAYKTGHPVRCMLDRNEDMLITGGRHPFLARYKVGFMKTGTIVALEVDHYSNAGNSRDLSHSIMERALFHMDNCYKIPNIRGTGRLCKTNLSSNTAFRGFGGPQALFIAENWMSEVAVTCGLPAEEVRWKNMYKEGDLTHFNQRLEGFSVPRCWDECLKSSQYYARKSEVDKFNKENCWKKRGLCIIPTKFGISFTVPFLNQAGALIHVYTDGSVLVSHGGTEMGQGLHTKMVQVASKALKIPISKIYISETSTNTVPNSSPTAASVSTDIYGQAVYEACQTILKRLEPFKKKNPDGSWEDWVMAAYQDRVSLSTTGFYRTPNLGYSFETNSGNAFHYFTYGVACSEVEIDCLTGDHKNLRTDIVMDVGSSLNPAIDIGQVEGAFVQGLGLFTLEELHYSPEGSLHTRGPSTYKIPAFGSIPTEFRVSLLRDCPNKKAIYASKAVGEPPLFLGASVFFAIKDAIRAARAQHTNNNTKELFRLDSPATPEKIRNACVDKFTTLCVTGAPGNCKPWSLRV

In the first data set the test system is Mus musculus. The experiment in a line: Anti-hyperuricemic effect in Swiss albino mouse model of potassium oxonate-induced hyperuricemia model assessed as reduction in serum uric acid level at 0.55 mg/kg, po treated 1 hr post potassium oxonate addition and measured after 30 mins by ERBA method. In kind it is functional, organism-based. The settings on record: 0.5 mg/kg, in the assay text read “0.5 mg/kg” for “0.55 mg/kg”. In short, it runs like this:
(§1)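 Male Swiss albino mice, […], 25–30 g, n = 6 per group, fasted 6 h from feed. Xanthine 500 mg/kg was given orally, then potassium oxonate 300 mg/kg ip 30 min later, both in 0.5% CMC. Compounds were dosed orally 1 h after oxonate. Retro-orbital blood was drawn 2 h after PO+Xn, and serum uric acid was read by kit at 505 nm (5 min, 37 °C). Mean ± S.E.M., ANOVA/Tukey.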
On to `O=c1cc(-c2ccc(Br)cc2)oc2c1ccc1ccccc12`, for which the inhibition result is “inactive”.
Still for that read-out and setting: then `O=c1cc(-c2cc(F)cc(F)c2)oc2ccc3ccccc3c12`, with “inactive”; and `O=c1cc(-c2ccccc2F)oc2c1ccc1ccccc12`, with “inactive”.
Same read-out and setting: the same measure for `O=c1cc(-c2cc(F)cc(F)c2)oc2c1ccc1ccccc12`: “inactive”.
Same read-out and setting: the same measure for `O=c1cc(-c2ccc(Br)cc2)oc2ccc3ccccc3c12`: “inactive”.

Another data set concerns the target T1, Xanthine dehydrogenase/oxidase (Bos taurus, UniProt P80457). Put plainly: Competitive mixed type inhibition of bovine milk xanthine oxidase using xanthine as substrate preincubated for 5 mins followed by substrate addition by UV-visible spectrophotomety based Lineweaver-Burk plot analysis. The note with it: cattle. In short, it runs like this: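 Bovine milk xanthine oxidase was assayed in 50 mM potassium phosphate (pH 7.6) at 25 °C, with uric acid formation followed at 293 nm. Enzyme was preincubated 5 min with inhibitor in 1% v/v DMSO, and the reaction was started with xanthine. Inhibition mode came from Lineweaver–Burk plots.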
For the compound `O=c1cc(-c2ccc([N+](=O)[O-])cc2)oc2ccc3ccccc3c12`, the “inhibition (INH)” value was “Active”.

The next data set concerns Mus musculus. Put plainly: Anti-hyperuricemic effect in Swiss albino mouse model of potassium oxonate-induced hyperuricemia model assessed as serum uric acid level at 5 mg/kg, po treated 1 hr post potassium oxonate addition and measured after 30 mins by ERBA method (reference value: 5.9 +/- 0.42 mg/dl). In kind it is functional.
Settings: not given
In short, it runs like this: as §1
Regarding `Cc1nc(-c2ccc(OCC(C)C)c(C#N)c2)sc1C(=O)O` [FEBUXOSTAT], the Activity came to 1.5 mg/dL.
Still for that read-out and setting: then `O=c1cc(-c2cc(F)cc(F)c2)oc2ccc3ccccc3c12`, with “Active”; and `O=c1cc(-c2ccc(Br)cc2)oc2ccc3ccccc3c12`, with “Active”.

A further data set concerns Mus musculus. The experiment in a line: Anti-hyperuricemic effect in Swiss albino mouse model of potassium oxonate-induced hyperuricemia model assessed as serum uric acid level at 10 mg/kg, po treated 1 hr post potassium oxonate addition and measured after 30 mins by ERBA method (reference value: 5.9 +/- 0.42 mg/dl).
Settings: not given
In kind it is functional.
In the case of `O=c1cc(-c2ccc([N+](=O)[O-])cc2)oc2c1ccc1ccccc12`, the outcome was inactive.
Same read-out and setting: then `O=c1cc(-c2ccc([N+](=O)[O-])cc2)oc2ccc3ccccc3c12`, with “Active”; and `Oc1ncnc2[nH]ncc12` [ALLOPURINOL], with 1.8 mg/dL; and `O=c1cc(-c2ccc(F)cc2)oc2c1ccc1ccccc12`, with “inactive”.

A further data set relates to Mus musculus. The experiment in a line: Anti-hyperuricemic effect in Swiss albino mouse model of potassium oxonate-induced hyperuricemia model assessed as reduction in serum uric acid level treated orally 1 hr post potassium oxonate addition and measured after 30 mins by ERBA method.
Settings: not given
In kind it is functional, organism-based. In short, it runs like this: as §1
For the compound `O=c1cc(-c2ccc(Br)cc2)oc2c1ccc1ccccc12`, the Activity entry was “Dose-dependent effect”.
Still for that read-out and setting: then `O=c1cc(-c2ccc([N+](=O)[O-])cc2)oc2c1ccc1ccccc12`, with “Dose-dependent effect”; and `O=c1cc(-c2cc(F)cc(F)c2)oc2ccc3ccccc3c12`, with “Dose-dependent effect”; and `O=c1cc(-c2ccc([N+](=O)[O-])cc2)oc2ccc3ccccc3c12`, with “Dose-dependent effect”.
The same measure, in the same setting: then `O=c1cc(-c2ccccc2F)oc2c1ccc1ccccc12`, with “Dose-dependent effect”; and `O=c1cc(-c2cc(F)cc(F)c2)oc2c1ccc1ccccc12`, with “Dose-dependent effect”; and `O=c1cc(-c2ccc(Br)cc2)oc2ccc3ccccc3c12`, with “Dose-dependent effect”.
In the case of `O=c1cc(-c2ccc(F)cc2)oc2c1ccc1ccccc12`, the Activity entry was “Dose-dependent effect”.

In another data set the test system is Mus musculus. The experiment in a line: Anti-hyperuricemic effect in Swiss albino mouse model of potassium oxonate-induced hyperuricemia model assessed as serum uric acid level at 1 to 10 mg/kg, po treated 1 hr post potassium oxonate addition and measured after 30 mins by ERBA method (reference value: 5.9 +/- 0.42 mg/dl). In kind it is functional.
Settings: not given
In short, it runs like this:
as §1
With `O=c1cc(-c2ccc(Br)cc2)oc2c1ccc1ccccc12`, the Activity fell in the range of 1.8 to 2.8 mg/dL.
On the same count and under the same terms, the same measure for `O=c1cc(-c2cc(F)cc(F)c2)oc2ccc3ccccc3c12`: 1.8 to 2.8 mg/dL; for `O=c1cc(-c2ccccc2F)oc2c1ccc1ccccc12`: 1.8 to 2.8 mg/dL; for `O=c1cc(-c2cc(F)cc(F)c2)oc2c1ccc1ccccc12`: 1.8 to 2.8 mg/dL.
The same measure, in the same setting: the same measure for `O=c1cc(-c2ccc(Br)cc2)oc2ccc3ccccc3c12`: 1.8 to 2.8 mg/dL.

A further data set addresses T1, Xanthine dehydrogenase/oxidase. Put plainly: Inhibition of bovine milk xanthine oxidase using xanthine as substrate preincubated for 5 mins followed by substrate addition by UV-visible spectrophotometry.
Settings: not given
Consider `O=c1cc(-c2ccc(Br)cc2)oc2c1ccc1ccccc12`, for which the IC50 was determined as 8.93 µM.
Still for that read-out and setting: then `O=c1cc(-c2ccc([N+](=O)[O-])cc2)oc2c1ccc1ccccc12`, with 1.95 µM.
Same read-out and setting: the same measure for `Cc1ccc(-c2cc(=O)c3c(ccc4ccccc43)o2)cc1`: more than 20 µM; for `O=c1cc(-c2cc([N+](=O)[O-])cc([N+](=O)[O-])c2)oc2c1ccc1ccccc12`: more than 20 µM; for `O=c1cc(-c2cccc([N+](=O)[O-])c2)oc2c1ccc1ccccc12`: more than 20 µM.
The compound `O=c1cc(-c2ccccc2Br)oc2c1ccc1ccccc12` registered an IC50 of 16.8 µM.
Still for that read-out and setting: then `O=c1cc(-c2cccc(Br)c2)oc2c1ccc1ccccc12`, with more than 20 µM; and `COc1ccc(-c2cc(=O)c3c(ccc4ccccc43)o2)cc1`, with more than 20 µM.
The same measure, in the same setting: then `O=c1cc(-c2ccccc2Br)oc2ccc3ccccc3c12`, with 17.1 µM; and `O=c1cc(-c2ccc(F)cc2)oc2ccc3ccccc3c12`, with 12.4 µM.
For the compound `O=c1cc(-c2cc(F)cc(F)c2)oc2ccc3ccccc3c12`, the IC50 was 7.67 µM.
The same measure, in the same setting: the same measure for `O=c1cc(-c2cccc(Cl)c2)oc2ccc3ccccc3c12`: more than 20 µM.
The same measure, in the same setting: then `O=c1cc(-c2ccc([N+](=O)[O-])cc2)oc2ccc3ccccc3c12`, with 5.21 µM; and `O=c1cc(-c2cc([N+](=O)[O-])cc([N+](=O)[O-])c2)oc2ccc3ccccc3c12`, with more than 20 µM; and `Cc1ccc(-c2cc(=O)c3ccc4ccccc4c3o2)cc1`, with more than 20 µM.
Compound `O=c1cc(-c2ccccc2)oc2c1ccc1ccccc12` [ALPHA-NAPHTHOFLAVONE] displayed an IC50 of more than 20 µM.
On the same count and under the same terms, then `O=c1cc(-c2cccc(Cl)c2)oc2c1ccc1ccccc12`, with more than 20 µM; and `O=c1cc(-c2cccc(Br)c2)oc2ccc3ccccc3c12`, with more than 20 µM.
Same read-out and setting: then `O=c1cc(-c2ccccc2I)oc2c1ccc1ccccc12`, with 19.4 µM; and `O=c1cc(-c2ccccc2)oc2ccc3ccccc3c12` [BETA-NAPHTHOFLAVONE], with more than 20 µM.
On the same count and under the same terms, then `O=c1cc(-c2cccc(Cl)c2Cl)oc2ccc3ccccc3c12`, with 18.6 µM.
As to `O=c1cc(-c2ccccc2F)oc2c1ccc1ccccc12`, it took 4.94 µM to reach half-maximal inhibition (IC50).
Still for that read-out and setting: the same measure for `O=c1cc(-c2ccccc2F)oc2ccc3ccccc3c12`: 14.7 µM.
On the same count and under the same terms, the same measure for `O=c1cc(-c2cc(F)cc(F)c2)oc2c1ccc1ccccc12`: 6.95 µM; for `O=c1cc(-c2ccc(Br)cc2)oc2ccc3ccccc3c12`: 8.9 µM.
Same read-out and setting: the same measure for `O=c1cc(-c2cccc(F)c2)oc2ccc3ccccc3c12`: more than 20 µM; for `O=c1cc(-c2cccc(Cl)c2Cl)oc2c1ccc1ccccc12`: more than 20 µM.
The compound `O=c1cc(-c2ccccc2I)oc2ccc3ccccc3c12` gave an IC50 of more than 20 µM.
On the same count and under the same terms, the same measure for `O=c1cc(-c2cccc(F)c2)oc2c1ccc1ccccc12`: more than 20 µM.
On the same count and under the same terms, the same measure for `O=c1cc(-c2ccc(F)cc2)oc2c1ccc1ccccc12`: 0.62 µM.
In turn, `O=c1cc(-c2cccc([N+](=O)[O-])c2)oc2ccc3ccccc3c12` returned an IC50 of more than 20 µM.
The same measure, in the same setting: then `COc1ccc(-c2cc(=O)c3ccc4ccccc4c3o2)cc1`, with 18.9 µM.

System in a further data set: not listed separately
Put plainly: Antioxidant activity assessed as DPPH radical scavenging activity shaken for 1 min and incubated under dark condition for 30 mins by spectrophotometric analysis. In kind it is functional.
Settings: not given
In short, it runs like this: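 DPPH at 0.004% w/v and compounds were made in methanol, mixed 1.5 mL to 1 mL, shaken 1 min at 37 °C, then kept 30 min in the dark. Absorbance was read at 517 nm and % scavenging calculated against a DPPH-plus-methanol control. […] Triplicate, mean.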
As for `O=c1cc(-c2ccc(Br)cc2)oc2c1ccc1ccccc12`, the IC50 stood at 0.35 µM.
Still for that read-out and setting: then `O=c1cc(-c2ccc([N+](=O)[O-])cc2)oc2c1ccc1ccccc12`, with 0.62 µM; and `Cc1ccc(-c2cc(=O)c3c(ccc4ccccc43)o2)cc1`, with more than 20 µM; and `O=c1cc(-c2cc([N+](=O)[O-])cc([N+](=O)[O-])c2)oc2c1ccc1ccccc12`, with 5.55 µM.
With `O=c1cc(-c2cccc([N+](=O)[O-])c2)oc2c1ccc1ccccc12`, the 50% inhibitory concentration (IC50) was 8.24 µM.
Same read-out and setting: the same measure for `O=c1cc(-c2ccccc2Br)oc2c1ccc1ccccc12`: 9.9 µM.
Consider `O=c1cc(-c2cccc(Br)c2)oc2c1ccc1ccccc12`, for which the IC50 was determined as 5.98 µM.
On the same count and under the same terms, then `COc1ccc(-c2cc(=O)c3c(ccc4ccccc43)o2)cc1`, with more than 20 µM.
For the compound `O=c1cc(-c2ccccc2Br)oc2ccc3ccccc3c12`, the IC50 is more than 20 µM.
Still for that read-out and setting: the same measure for `O=c1cc(-c2ccc(F)cc2)oc2ccc3ccccc3c12`: more than 20 µM.
Take `O=c1cc(-c2cc(F)cc(F)c2)oc2ccc3ccccc3c12`: the half-maximal inhibitory concentration (IC50) is more than 20 µM.
The same measure, in the same setting: then `O=c1cc(-c2cccc(Cl)c2)oc2ccc3ccccc3c12`, with more than 20 µM; and `O=c1cc(-c2ccc([N+](=O)[O-])cc2)oc2ccc3ccccc3c12`, with more than 20 µM; and `O=c1cc(-c2cc([N+](=O)[O-])cc([N+](=O)[O-])c2)oc2ccc3ccccc3c12`, with more than 20 µM.
In the case of `Cc1ccc(-c2cc(=O)c3ccc4ccccc4c3o2)cc1`, the IC50 is 6.5 µM.
For `O=c1cc(-c2ccccc2)oc2c1ccc1ccccc12` [ALPHA-NAPHTHOFLAVONE], the IC50 turned out to be 15.6 µM.
With `O=c1cc(-c2cccc(Cl)c2)oc2c1ccc1ccccc12`, the IC50 came out at 7.75 µM.
On to `O=c1cc(-c2cccc(Br)c2)oc2ccc3ccccc3c12`, for which the IC50 is more than 20 µM.
Same read-out and setting: the same measure for `O=c1cc(-c2ccccc2I)oc2c1ccc1ccccc12`: 7.33 µM.
On to `O=c1cc(-c2ccccc2)oc2ccc3ccccc3c12` [BETA-NAPHTHOFLAVONE], for which the IC50 was more than 20 µM.
Same read-out and setting: then `O=c1cc(-c2cccc(Cl)c2Cl)oc2ccc3ccccc3c12`, with more than 20 µM.
`O=c1cc(-c2ccccc2F)oc2c1ccc1ccccc12`: the IC50 was found to be 4.73 µM.
Still for that read-out and setting: then `O=c1cc(-c2ccccc2F)oc2ccc3ccccc3c12`, with more than 20 µM.
Turning to `O=c1cc(-c2cc(F)cc(F)c2)oc2c1ccc1ccccc12`, the IC50 was determined as 3.14 µM.
`O=c1cc(-c2ccc(Br)cc2)oc2ccc3ccccc3c12`: the IC50 was more than 20 µM.
Same read-out and setting: the same measure for `O=c1cc(-c2cccc(F)c2)oc2ccc3ccccc3c12`: more than 20 µM.
Still for that read-out and setting: the same measure for `O=c1cc(-c2cccc(Cl)c2Cl)oc2c1ccc1ccccc12`: 10.9 µM; for `O=c1cc(-c2ccccc2I)oc2ccc3ccccc3c12`: more than 20 µM; for `O=c1cc(-c2cccc(F)c2)oc2c1ccc1ccccc12`: 10.1 µM.
Still for that read-out and setting: then `O=c1cc(-c2ccc(F)cc2)oc2c1ccc1ccccc12`, with 0.83 µM.
Regarding `O=c1cc(-c2cccc([N+](=O)[O-])c2)oc2ccc3ccccc3c12`, the half-inhibitory concentration (IC50) was more than 20 µM.
The same measure, in the same setting: the same measure for `COc1ccc(-c2cc(=O)c3ccc4ccccc4c3o2)cc1`: 4.27 µM.

System in the next data set: not listed separately
The experiment in a line: Acute toxicity in potassium oxonate-induced Swiss albino mouse hyperuricemic model assessed as induction of abnormal behavior at 2000 mg/kg, po measured after 24 hrs. The note with it: in vivo.
As to `O=c1cc(-c2cc(F)cc(F)c2)oc2ccc3ccccc3c12`, the Activity entry is recorded as “Non-Toxic”.
`O=c1cc(-c2ccccc2F)oc2c1ccc1ccccc12`: the Activity result is recorded as “Non-Toxic”.
